Experimental data published in ChEMBL document CHEMBL4477236 (ACS Med Chem Lett, 2016).
The source made the active and inactive calls. No cut-off for these calls is given here.

Key:
Androgen receptor = target: T1, Androgen receptor (Homo sapiens, UniProt P10275); test: Inhibition of DHT-induced androgen receptor transactivation in human LNCaP cells after 24 hrs by luciferase reporter gene assay relative to control; format: cell-based
T1 sequence (P10275 whole entry): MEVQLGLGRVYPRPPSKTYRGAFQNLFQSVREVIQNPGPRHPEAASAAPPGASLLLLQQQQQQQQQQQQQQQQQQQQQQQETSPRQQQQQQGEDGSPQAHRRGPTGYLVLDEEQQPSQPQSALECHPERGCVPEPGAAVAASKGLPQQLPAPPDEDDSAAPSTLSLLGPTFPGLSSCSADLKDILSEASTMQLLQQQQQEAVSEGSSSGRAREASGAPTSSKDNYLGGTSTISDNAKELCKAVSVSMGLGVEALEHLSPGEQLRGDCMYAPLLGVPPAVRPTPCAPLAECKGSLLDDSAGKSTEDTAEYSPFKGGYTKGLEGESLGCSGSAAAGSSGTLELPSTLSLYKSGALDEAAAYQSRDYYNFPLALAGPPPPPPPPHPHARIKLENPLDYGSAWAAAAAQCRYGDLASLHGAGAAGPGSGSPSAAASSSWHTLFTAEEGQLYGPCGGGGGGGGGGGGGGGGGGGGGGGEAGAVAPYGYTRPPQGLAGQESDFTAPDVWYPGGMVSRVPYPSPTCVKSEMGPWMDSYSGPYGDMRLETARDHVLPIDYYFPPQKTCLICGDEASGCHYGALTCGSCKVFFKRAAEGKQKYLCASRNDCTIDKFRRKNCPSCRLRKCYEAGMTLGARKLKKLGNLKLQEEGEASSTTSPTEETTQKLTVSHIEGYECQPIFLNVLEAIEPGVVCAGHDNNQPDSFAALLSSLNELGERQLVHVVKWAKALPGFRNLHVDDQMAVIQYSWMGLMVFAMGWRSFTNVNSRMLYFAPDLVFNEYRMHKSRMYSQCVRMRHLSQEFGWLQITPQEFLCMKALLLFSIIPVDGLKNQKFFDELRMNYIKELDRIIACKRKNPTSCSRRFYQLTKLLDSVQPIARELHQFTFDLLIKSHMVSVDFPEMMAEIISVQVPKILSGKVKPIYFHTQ

CWR22R [1] = test: Antiproliferative activity against human CWR22Rv1 cells after 7 days by MTT assay; format: functional, cell-based; details: 22Rv1, 168 h
Summary of the method: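 MTT proliferation assay in CWR22Rv1 human prostate cancer cells. GI50, the concentration causing 50% growth inhibition, was read from dose–response curves.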

[2] = target: T2, Steroid 17-alpha-hydroxylase/17,20 lyase (Homo sapiens, UniProt P05093); test: Inhibition of CYP17 (unknown origin)
T2 sequence (P05093 whole entry): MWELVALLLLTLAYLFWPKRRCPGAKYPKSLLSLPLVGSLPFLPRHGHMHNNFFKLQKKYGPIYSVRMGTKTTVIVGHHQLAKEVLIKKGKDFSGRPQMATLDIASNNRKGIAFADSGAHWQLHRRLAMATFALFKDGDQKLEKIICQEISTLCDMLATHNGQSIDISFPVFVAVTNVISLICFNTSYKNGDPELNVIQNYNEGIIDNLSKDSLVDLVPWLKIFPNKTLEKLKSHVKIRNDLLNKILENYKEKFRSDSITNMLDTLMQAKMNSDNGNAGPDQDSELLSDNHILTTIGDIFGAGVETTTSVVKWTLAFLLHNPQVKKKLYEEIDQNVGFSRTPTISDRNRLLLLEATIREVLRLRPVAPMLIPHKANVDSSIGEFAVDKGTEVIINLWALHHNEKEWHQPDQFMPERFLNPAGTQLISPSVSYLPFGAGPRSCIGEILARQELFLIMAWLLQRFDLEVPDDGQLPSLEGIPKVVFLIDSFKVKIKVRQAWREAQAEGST
Summary of the method: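 CYP17 enzyme activity measured in duplicate over a range of inhibitor concentrations. IC50 read from the dose–response curve as the concentration giving 50% inhibition.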

[3] = target: T3, Androgen receptor (Homo sapiens) (UniProt P10275); test: Induction of AR-V7 degradation in human CWR22Rv1 cells upto 7.5 uM after 72 hrs by Western blot analysis; format: cell-based
T3 sequence (whole entry): T1 sequence (P10275 whole entry)
Summary of the method: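 CWR22Rv1 cells treated across 0 → 7.5 μM for 72 h. Lysates analysed by Western blot for f-AR and AR-V7. EC50 taken from dose–response curves.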

[4] = target: T3, Androgen receptor (Homo sapiens); test: Inhibition of DHT-induced androgen receptor transactivation in human LNCaP cells at 10 uM after 24 hrs by luciferase reporter gene assay relative to control; format: cell-based
Summary of the method: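 LNCaP cells dual-transfected with the probasin luciferase reporter AAR2-luc plus the Renilla vector pRL-null. Cells treated with compound at 10 μM for 24 h with 10 nM DHT. Luminescence read and normalized to Renilla activity. Result expressed as fold induction over unstimulated baseline. Replicates from three independent experiments.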

LNCaP = test: Antiproliferative activity against human LNCAP cells after 7 days by MTT assay; format: functional, cell-based; details: 168 h
Summary of the method: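 LNCaP cell growth measured by MTT assay. GI50, the concentration giving 50% growth inhibition, was obtained by nonlinear regression of dose–response curves pooled from at least three independent experiments; SEM < 10%.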

[5] = target: T3, Androgen receptor (Homo sapiens); test: Induction of full length androgen receptor degradation in human CWR22Rv1 cells at 15 uM after 24 hrs by Western blot analysis; format: cell-based
Summary of the method: (§1)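 CWR22Rv1 prostate cancer cells exposed to compound at 15 μM for 24 h. Protein lysates analysed by Western blot for f-AR and AR-V7 expression.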

[6] = target: T3, Androgen receptor (Homo sapiens); test: Induction of AR-V7 degradation in human CWR22Rv1 cells at 15 uM after 24 hrs by Western blot analysis; format: cell-based; summary of the method: as §1
CWR22R [7] = test: Antitumor activity against human CWR22Rv1 cells xenografted in SCID mouse assessed as tumor growth inhibition at 0.15 mmol/kg, ip bid administered for 5 days per week relative to control; format: functional; details: 22Rv1, ip, 120 h, read-out: TGI

Compound	EC50 (Androgen receptor) [µM]	IC50 (CWR22R [1]) [µM]	IC50 [2] [µM]	Activity [3]	inhibition [4]	IC50 (LNCaP) [µM]	Activity [5]	Activity [6]	inhibition in vivo at 150 µmol/kg (CWR22R [7]) [%]
C[C@]12CC[C@H](n3ccnc3)CC1=CC[C@@H]1[C@@H]2CC[C@]2(C)C(n3cnc4ccccc43)=CC[C@@H]12	0.19	2.54	0.48	Active	Active	1.64	Active	Active	
C[C@]12CCC=CC1=CC[C@@H]1[C@@H]2CC[C@]2(C)C(n3cnc4ccccc43)=CC[C@@H]12					Active				
C[C@]12CC[C@H](OC(=O)n3ccnc3)CC1=CC[C@@H]1[C@@H]2CC[C@]2(C)C(n3cnc4ccccc43)=CC[C@@H]12				Active				Active	70
C[C@]12CC[C@H](OCc3ccccc3)CC1=CC[C@@H]1[C@@H]2CC[C@]2(C)C(n3cnc4ccccc43)=CC[C@@H]12		1.2			Active	5.12			
C[C@]12CC[C@@H](n3ccnc3)CC1=CC[C@@H]1[C@@H]2CC[C@]2(C)C(n3cnc4ccccc43)=CC[C@@H]12		9.88			Active	8.91			
COC(=O)c1ccc2c(c1)CC[C@@H]1[C@@H]2CC[C@]2(C)C(n3cnc4ccccc43)=CC[C@@H]12		8.74	> 15		Active	6.91			
C[C@]12CC[C@H](OCc3ccncc3)CC1=CC[C@@H]1[C@@H]2CC[C@]2(C)C(n3cnc4ccccc43)=CC[C@@H]12	1.65	3.24	> 15	Active	Active	2.45	Active	Active	
C[C@]12CC[C@H](O)CC1=CC[C@@H]1[C@@H]2CC[C@]2(C)C(c3cccnc3)=CC[C@@H]12 [ABIRATERONE]			0.048						
C[C@]12CC[C@@H]3c4ccc(O)cc4CC[C@H]3[C@@H]1CC=C2n1cnc2ccccc21		0.5	25.9		Active	3.89			
CO[C@H]1CC[C@@]2(C)C(=CC[C@@H]3[C@@H]2CC[C@]2(C)C(n4cnc5ccccc54)=CC[C@@H]32)C1		7.5	39		Active	8.71			
C[C@]12CC[C@H](O)CC1=CC[C@@H]1[C@@H]2CC[C@]2(C)C(n3cnc4ccccc43)=CC[C@@H]12 [GALETERONE]		8.91	0.14			3.93			60
CNC(=O)c1ccc(N2C(=S)N(c3ccc(C#N)c(C(F)(F)F)c3)C(=O)C2(C)C)cc1F [ENZALUTAMIDE]						4.85			
C[C@]12CC[C@H](OC(=S)n3ccnc3)CC1=CC[C@@H]1[C@@H]2CC[C@]2(C)C(n3cnc4ccccc43)=CC[C@@H]12	< 0.1	7.52			Active	9.57			
C[C@]12CC[C@H](OCc3cccnc3)CC1=CC[C@@H]1[C@@H]2CC[C@]2(C)C(n3cnc4ccccc43)=CC[C@@H]12		0.81			Active	4.26			
C[C@]12CC[C@@H]3c4ccc(C(=O)O)cc4CC[C@H]3[C@@H]1CC=C2n1cnc2ccccc21					Active			Active	
C[C@]12CC[C@H]3[C@@H](C[C@@H](n4ccnc4)C45CC4CC[C@]35C)[C@@H]1CC=C2n1cnc2ccccc21 (some centres not stated)	0.47	12.3			Active	6.61			
